In ChEMBL document CHEMBL4689842, “EUbOPEN Chemogenomics Library wave 1” (2021):

Assays:
Fibroblast = assay: Incucyte cell viability with human fibroblast; assay type: toxicity, cell-based; details: 10 µM, compound concentration 10 uM; note: filed as whole numbers so only -1 and 0 and 1 occur
U2OS = assay: Multiplex assay against U2OS; assay type: toxicity, cell-based; details: human
Summary of the method: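 Compound was added to live cells that had been stained at seeding with Hoechst33342, BioTracker Green Microtubule Cytoskeleton Dye, MitoTracker Red and Annexin V Alexa Fluor 680, and imaging followed on a CQ1 microscope at 37°C and 5% CO2. CellPathfinder machine-learning gating divided cells into Hoechst high-intensity objects or normal cells, normal cells into healthy, pyknosed or fragmented nuclei, and pyknosed cells into mitotic or apoptotic. Tubulin, mitochondrial-mass and membrane-permeability phenotypes are per cents of healthy-nucleus cells.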

[1] = 0 h, replicate number 1, timepoint 0 hours
[2] = 6 h, replicate number 1, timepoint 6 hours
[3] = 12 h, replicate number 1, timepoint 12 hours
[4] = 18 h, replicate number 1, timepoint 18 hours
[5] = 24 h, replicate number 1, timepoint 24 hours
[6] = 12 h, 1 µM, compound concentration 1 uM, replicate 1
[7] = 12 h, 1 µM, compound concentration 1 uM, replicate 2
[8] = 12 h, 10 µM, compound concentration 10 uM, replicate 1
[9] = 12 h, 10 µM, compound concentration 10 uM, replicate 2
[10] = 24 h, 1 µM, compound concentration 1 uM, replicate 1
[11] = 24 h, 1 µM, compound concentration 1 uM, replicate 2
[12] = 24 h, 10 µM, compound concentration 10 uM, replicate 1
[13] = 24 h, 10 µM, compound concentration 10 uM, replicate 2

N#Cc1cnc(Nc2cc(NC[C@H]3CNCCO3)c(C(F)(F)F)cn2)cn1 [SRA-737]
Growth Rate (Fibroblast; [1]): 0 | Growth Rate (Fibroblast; [2]): 1 | Growth Rate (Fibroblast; [3]): 1 | Growth Rate (Fibroblast; [4]): 1 | Growth Rate (Fibroblast; [5]): 0 | Growth Rate (Fibroblast; 24 h, replicate number 2, timepoint 24 hours): 1 | Population Apoptotic (%) (U2OS; [6]): 18% | Population Fragmented Nuclei (%) (U2OS; [6]): 0% | Population Healthy Nuclei (%) (U2OS; [6]): 89% | Population Hoechst High Intensity Objects (%) (U2OS; [6]): 6% | Population Membrane Permeable-Phenotype (%) (U2OS; [6]): 7% | Population Mitochondria Different-Phenotype (%) (U2OS; [6]): 14% | Population Mitotic Cells (%) (U2OS; [6]): 81% | Population Normal (%) (U2OS; [6]): 93% | Population Pyknosed Nuclei (%) (U2OS; [6]): 9% | Population Tubulin-Different-Phenotype (%) (U2OS; [6]): 26% | Total Cell Count (U2OS; [6]): 249 | Population Apoptotic (%) (U2OS; [7]): 16% | Population Fragmented Nuclei (%) (U2OS; [7]): 4% | Population Healthy Nuclei (%) (U2OS; [7]): 90% | Population Hoechst High Intensity Objects (%) (U2OS; [7]): 9% | Population Membrane Permeable-Phenotype (%) (U2OS; [7]): 10% | Population Mitochondria Different-Phenotype (%) (U2OS; [7]): 18% | Population Mitotic Cells (%) (U2OS; [7]): 83% | Population Normal (%) (U2OS; [7]): 90% | Population Pyknosed Nuclei (%) (U2OS; [7]): 4% | Population Tubulin-Different-Phenotype (%) (U2OS; [7]): 30% | Total Cell Count (U2OS; [7]): 142 | Population Apoptotic (%) (U2OS; [8]): 50% | Population Fragmented Nuclei (%) (U2OS; [8]): 5% | Population Healthy Nuclei (%) (U2OS; [8]): 87% | Population Hoechst High Intensity Objects (%) (U2OS; [8]): 4% | Population Membrane Permeable-Phenotype (%) (U2OS; [8]): 11% | Population Mitochondria Different-Phenotype (%) (U2OS; [8]): 9% | Population Mitotic Cells (%) (U2OS; [8]): 50% | Population Normal (%) (U2OS; [8]): 95% | Population Pyknosed Nuclei (%) (U2OS; [8]): 6% | Population Tubulin-Different-Phenotype (%) (U2OS; [8]): 15% | Total Cell Count (U2OS; [8]): 193 | Population Apoptotic (%) (U2OS; [9]): 23% | Population Fragmented Nuclei (%) (U2OS; [9]): 4% | Population Healthy Nuclei (%) (U2OS; [9]): 85% | Population Hoechst High Intensity Objects (%) (U2OS; [9]): 9% | Population Membrane Permeable-Phenotype (%) (U2OS; [9]): 15% | Population Mitochondria Different-Phenotype (%) (U2OS; [9]): 7% | Population Mitotic Cells (%) (U2OS; [9]): 76% | Population Normal (%) (U2OS; [9]): 90% | Population Pyknosed Nuclei (%) (U2OS; [9]): 10% | Population Tubulin-Different-Phenotype (%) (U2OS; [9]): 16% | Total Cell Count (U2OS; [9]): 143 | Population Apoptotic (%) (U2OS; [10]): 5% | Population Fragmented Nuclei (%) (U2OS; [10]): 0% | Population Membrane Permeable-Phenotype (%) (U2OS; [10]): 5% | Population Mitochondria Different-Phenotype (%) (U2OS; [10]): 12% | Population Mitotic Cells (%) (U2OS; [10]): 94% | Population Pyknosed Nuclei (%) (U2OS; [10]): 5% | Population Tubulin-Different-Phenotype (%) (U2OS; [10]): 31% | Total Cell Count (U2OS; [10]): 330 | Population Apoptotic (%) (U2OS; [11]): 0% | Population Fragmented Nuclei (%) (U2OS; [11]): 2% | Population Healthy Nuclei (%) (U2OS; [11]): 93% | Population Hoechst High Intensity Objects (%) (U2OS; [11]): 3% | Population Membrane Permeable-Phenotype (%) (U2OS; [11]): 6% | Population Mitochondria Different-Phenotype (%) (U2OS; [11]): 23% | Population Mitotic Cells (%) (U2OS; [11]): 100% | Population Normal (%) (U2OS; [11]): 96% | Population Pyknosed Nuclei (%) (U2OS; [11]): 4% | Population Tubulin-Different-Phenotype (%) (U2OS; [11]): 38% | Total Cell Count (U2OS; [11]): 179 | Population Apoptotic (%) (U2OS; [12]): 18% | Population Fragmented Nuclei (%) (U2OS; [12]): 4% | Population Healthy Nuclei (%) (U2OS; [12]): 88% | Population Hoechst High Intensity Objects (%) (U2OS; [12]): 4% | Population Membrane Permeable-Phenotype (%) (U2OS; [12]): 8% | Population Mitochondria Different-Phenotype (%) (U2OS; [12]): 10% | Population Mitotic Cells (%) (U2OS; [12]): 81% | Population Normal (%) (U2OS; [12]): 95% | Population Pyknosed Nuclei (%) (U2OS; [12]): 6% | Population Tubulin-Different-Phenotype (%) (U2OS; [12]): 19% | Total Cell Count (U2OS; [12]): 243 | Population Apoptotic (%) (U2OS; [13]): 50% | Population Fragmented Nuclei (%) (U2OS; [13]): 5% | Population Healthy Nuclei (%) (U2OS; [13]): 87% | Population Hoechst High Intensity Objects (%) (U2OS; [13]): 8% | Population Mitochondria Different-Phenotype (%) (U2OS; [13]): 19% | Population Mitotic Cells (%) (U2OS; [13]): 50% | Population Normal (%) (U2OS; [13]): 91% | Population Tubulin-Different-Phenotype (%) (U2OS; [13]): 12% | Total Cell Count (U2OS; [13]): 168

CCOc1cc2ncc(C#N)c(Nc3ccc(OCc4cccc(F)c4)c(Cl)c3)c2cc1NC(=O)/C=C/CN(C)C [HKI-357]
Growth Rate (Fibroblast; [1]): 0 | Growth Rate (Fibroblast; [2]): 0 | Growth Rate (Fibroblast; [3]): 0 | Growth Rate (Fibroblast; [4]): 0 | Growth Rate (Fibroblast; [5]): 0 | Population Apoptotic (%) (U2OS; [6]): 58% | Population Fragmented Nuclei (%) (U2OS; [6]): 5% | Population Healthy Nuclei (%) (U2OS; [6]): 86% | Population Hoechst High Intensity Objects (%) (U2OS; [6]): 1% | Population Membrane Permeable-Phenotype (%) (U2OS; [6]): 21% | Population Mitochondria Different-Phenotype (%) (U2OS; [6]): 12% | Population Mitotic Cells (%) (U2OS; [6]): 41% | Population Normal (%) (U2OS; [6]): 98% | Population Pyknosed Nuclei (%) (U2OS; [6]): 8% | Population Tubulin-Different-Phenotype (%) (U2OS; [6]): 14% | Total Cell Count (U2OS; [6]): 156 | Population Apoptotic (%) (U2OS; [7]): 25% | Population Fragmented Nuclei (%) (U2OS; [7]): 11% | Population Healthy Nuclei (%) (U2OS; [7]): 84% | Population Hoechst High Intensity Objects (%) (U2OS; [7]): 16% | Population Membrane Permeable-Phenotype (%) (U2OS; [7]): 19% | Population Mitochondria Different-Phenotype (%) (U2OS; [7]): 25% | Population Mitotic Cells (%) (U2OS; [7]): 75% | Population Normal (%) (U2OS; [7]): 83% | Population Pyknosed Nuclei (%) (U2OS; [7]): 4% | Population Tubulin-Different-Phenotype (%) (U2OS; [7]): 21% | Total Cell Count (U2OS; [7]): 141 | Population Apoptotic (%) (U2OS; [8]): 56% | Population Fragmented Nuclei (%) (U2OS; [8]): 13% | Population Healthy Nuclei (%) (U2OS; [8]): 69% | Population Hoechst High Intensity Objects (%) (U2OS; [8]): 5% | Population Membrane Permeable-Phenotype (%) (U2OS; [8]): 43% | Population Mitochondria Different-Phenotype (%) (U2OS; [8]): 33% | Population Mitotic Cells (%) (U2OS; [8]): 43% | Population Normal (%) (U2OS; [8]): 94% | Population Pyknosed Nuclei (%) (U2OS; [8]): 16% | Population Tubulin-Different-Phenotype (%) (U2OS; [8]): 95% | Total Cell Count (U2OS; [8]): 210 | Population Apoptotic (%) (U2OS; [9]): 69% | Population Fragmented Nuclei (%) (U2OS; [9]): 20% | Population Healthy Nuclei (%) (U2OS; [9]): 65% | Population Hoechst High Intensity Objects (%) (U2OS; [9]): 12% | Population Membrane Permeable-Phenotype (%) (U2OS; [9]): 31% | Population Mitochondria Different-Phenotype (%) (U2OS; [9]): 39% | Population Mitotic Cells (%) (U2OS; [9]): 30% | Population Normal (%) (U2OS; [9]): 87% | Population Pyknosed Nuclei (%) (U2OS; [9]): 13% | Population Tubulin-Different-Phenotype (%) (U2OS; [9]): 88% | Total Cell Count (U2OS; [9]): 119 | Population Apoptotic (%) (U2OS; [10]): 32% | Population Fragmented Nuclei (%) (U2OS; [10]): 7% | Population Healthy Nuclei (%) (U2OS; [10]): 82% | Population Hoechst High Intensity Objects (%) (U2OS; [10]): 2% | Population Membrane Permeable-Phenotype (%) (U2OS; [10]): 23% | Population Mitochondria Different-Phenotype (%) (U2OS; [10]): 16% | Population Mitotic Cells (%) (U2OS; [10]): 67% | Population Normal (%) (U2OS; [10]): 97% | Population Pyknosed Nuclei (%) (U2OS; [10]): 10% | Population Tubulin-Different-Phenotype (%) (U2OS; [10]): 17% | Total Cell Count (U2OS; [10]): 172 | Population Apoptotic (%) (U2OS; [11]): 45% | Population Fragmented Nuclei (%) (U2OS; [11]): 9% | Population Hoechst High Intensity Objects (%) (U2OS; [11]): 7% | Population Membrane Permeable-Phenotype (%) (U2OS; [11]): 10% | Population Mitochondria Different-Phenotype (%) (U2OS; [11]): 23% | Population Mitotic Cells (%) (U2OS; [11]): 54% | Population Normal (%) (U2OS; [11]): 92% | Population Pyknosed Nuclei (%) (U2OS; [11]): 8% | Population Tubulin-Different-Phenotype (%) (U2OS; [11]): 27% | Total Cell Count (U2OS; [11]): 154 | Population Apoptotic (%) (U2OS; [12]): 84% | Population Fragmented Nuclei (%) (U2OS; [12]): 8% | Population Healthy Nuclei (%) (U2OS; [12]): 68% | Population Hoechst High Intensity Objects (%) (U2OS; [12]): 4% | Population Membrane Permeable-Phenotype (%) (U2OS; [12]): 32% | Population Mitochondria Different-Phenotype (%) (U2OS; [12]): 58% | Population Mitotic Cells (%) (U2OS; [12]): 15% | Population Normal (%) (U2OS; [12]): 95% | Population Pyknosed Nuclei (%) (U2OS; [12]): 23% | Population Tubulin-Different-Phenotype (%) (U2OS; [12]): 81% | Total Cell Count (U2OS; [12]): 272 | Population Apoptotic (%) (U2OS; [13]): 86% | Population Healthy Nuclei (%) (U2OS; [13]): 74% | Population Hoechst High Intensity Objects (%) (U2OS; [13]): 12% | Population Membrane Permeable-Phenotype (%) (U2OS; [13]): 23% | Population Mitochondria Different-Phenotype (%) (U2OS; [13]): 69% | Population Mitotic Cells (%) (U2OS; [13]): 13% | Population Normal (%) (U2OS; [13]): 87% | Population Pyknosed Nuclei (%) (U2OS; [13]): 17% | Population Tubulin-Different-Phenotype (%) (U2OS; [13]): 84% | Total Cell Count (U2OS; [13]): 141
